Among the data in ChEMBL document CHEMBL1125422, “Low molecular weight proteins as carriers for renal drug targeting. Preparation of drug-protein conjugates and drug-spacer derivatives and their catabolism in renal cortex homogenates and lysosomal lysates” (J Med Chem, 1992) are Drug release values, retold here.

The species entered for data set [1] is Rattus norvegicus. Kind of data set: (§1) Lysozyme-conjugated prodrugs: in vitro stability at pH 7.4. Type of data set: functional. A digest of the protocol:
(§2)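 Conjugate incubated 24 h in pH 5.0 buffer, pH 7.4 buffer, or plasma buffered at pH 7.4. Samples were deproteinized with ACN, MeOH or 2 N HCl, centrifuged, and analyzed by RP-HPLC against an internal standard. Release is % parent drug = parent/(parent + derivative) from IS-normalized peak-area ratios, mean of at least two separate incubations.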

For data set [2], the species on record is Rattus norvegicus. As to the kind of experiment: (§3) Lysozyme-conjugated prodrugs: in vitro stability at pH 5. Type of data set: functional. The method, boiled down:
as §2

For data set [3], the species on record is Rattus norvegicus. The description is as §1. In kind it is functional. A digest of the protocol: as §2
This is another data set of the same source.

Data set [4] is filed under the species Rattus norvegicus. The description is as §3. In kind it is functional. A digest of the protocol: as §2
This is another data set of the same source.

The species named for data set [5] is Rattus norvegicus. Described as §3. In kind it is ADME. The method, boiled down: as §2
The species named for data set [6] is Rattus norvegicus. Described as §1. Type of data set: functional. The method, boiled down: as §2
The source holds these as a separate data set.

The species entered for data set [7] is Rattus norvegicus. The description is as §1. Type of data set: functional. A digest of the protocol:
as §2
The source holds these as a separate data set.

Square brackets hold non-standard residues; d marks the D form. Peptide text beside a SMILES is read from it. * marks the point of attachment. ξ: configuration not given here. βNA = c1ccc2cc(N*)ccc2c1; Cbz = O=C(OCc1ccccc1)*; ξP = O=C(O)C1CCCN1

For `C[C@@H](NC(=O)C(Cc1ccccc1)NC(=O)OCc1ccccc1)C(=O)O` (some centres undefined), the Drug release in data set [1] was determined as 100%; in data set [2], 100%; in data set [3] it was 100%; in data set [4], 100%; in data set [5], 0%; in data set [6], 0%.
With `COc1ccc2c(c1)c(CC(=O)N[C@@H](CCC(=O)O)C(=O)O)c(C)n2C(=O)c1ccc(Cl)cc1`, the Drug release in data set [2], in data set [3], in data set [5] and in data set [6] was 0% in each case.
Take `COc1ccc2cc(C(C)C(=O)NCCCC[C@H](N)C(=O)O)ccc2c1` (some centres undefined): the Drug release in data set [1], in data set [2], in data set [3], in data set [4], in data set [5] and in data set [6] was 0% in each case. Further, in data set [7], the Drug release is given as 0%.
As to `COc1ccc2cc(C(C)C(=O)OCC(=O)O)ccc2c1` (centres undefined), the Drug release in data set [1] is reported as 5%; in data set [2], 81%; in data set [3], 8%; in data set [4], 45%; in data set [5] it was 1%; in data set [6], 2%. In addition, the Drug release in data set [7] is 8%.
As to `CC(C)C[C@H](NC(=O)c1ccccc1)C(=O)O`, the Drug release in data set [2], in data set [3], in data set [5] and in data set [6] was 0% in each case.
As to `O=C(N[C@@H](Cc1ccccc1)C(=O)O)c1ccccc1`, the Drug release in data set [2], in data set [3], in data set [5] and in data set [6] was 0% throughout.
With `COc1ccc2c(c1)c(CC(=O)N[C@@H](CC(C)C)C(=O)O)c(C)n2C(=O)c1ccc(Cl)cc1`, the Drug release in data set [2], in data set [3], in data set [5] and in data set [6] was 0% in each case.
As for `COc1ccc2cc(C(C)C(=O)N[C@@H](CCC(=O)O)C(=O)O)ccc2c1` (some centres undefined), the Drug release in data set [2], in data set [3], in data set [5] and in data set [6] was 0% throughout.
`COc1ccc2c(c1)c(CC(=O)NCCCC[C@H](NC(=O)OCc1ccccc1)C(=O)O)c(C)n2C(=O)c1ccc(Cl)cc1`: the Drug release in data set [2], in data set [3], in data set [5] and in data set [6] was 0% in each case.
As to `COc1ccc2c(c1)c(CC(=O)NCC(=O)O)c(C)n2C(=O)c1ccc(Cl)cc1`, the Drug release in data set [2], in data set [3], in data set [5] and in data set [6] was 0% each time.
As for `COc1ccc2cc(C(C)C(=O)N[C@@H](Cc3ccccc3)C(=O)O)ccc2c1` (some centres undefined), the Drug release in data set [2], in data set [3], in data set [5] and in data set [6] was 0% each time.
On to `C[C@H](NC(=O)OCc1ccccc1)C(=O)N1CCC[C@H]1C(=O)N[C@@H](Cc1ccccc1)C(=O)O` (Cbz-Ala-Pro-Phe-OH), for which the Drug release worked out at 0% in data set [2], 96% in data set [3], 0% in data set [5] and 0% in data set [6].
As to `O=C(N[C@@H](Cc1c[nH]c2ccccc12)C(=O)O)c1ccccc1`, the Drug release in data set [2], in data set [3], in data set [5] and in data set [6] was 0% each time.
Turning to `COc1ccc2c(c1)c(CC(=O)N[C@@H](Cc1ccccc1)C(=O)O)c(C)n2C(=O)c1ccc(Cl)cc1`, the Drug release in data set [2], in data set [3], in data set [5] and in data set [6] was 0% in each case.
As to `O=C(N[C@@H](Cc1ccc(O)cc1)C(=O)O)c1ccccc1`, the Drug release in data set [2], in data set [3], in data set [5] and in data set [6] was 0% throughout.
For `COc1ccc2cc(C(C)C(=O)O[C@@H](C)C(=O)O)ccc2c1` (stereo in doubt), the Drug release was 2% in data set [2]; 2% in data set [4]; 1.1% in data set [5]; 6.9% in data set [6]; 6.8% in data set [7].
Turning to `COc1ccc2cc(C(C)C(=O)N[C@@H](CC(C)C)C(=O)NCC(=O)NCC(=O)O)ccc2c1` (stereo in doubt; 1o), the Drug release in data set [2], in data set [3], in data set [5] and in data set [6] was 0% each time.
Regarding `NCC(=O)N[C@@H](Cc1ccccc1)C(=O)Nc1ccc2ccccc2c1` (H-Gly-Phe-βNA), the Drug release is 100% in data set [1]; 100% in data set [2]; 100% in data set [3]; 100% in data set [4]; 0% in data set [5]; 0% in data set [6].
With `CC(C)C[C@H](N)C(=O)Nc1nc2nc(N)nc(N)c2nc1-c1ccccc1`, the Drug release was under 5% in data set [2], under 5% in data set [3], 0% in data set [5] and 0% in data set [6].
`COc1ccc2cc(C(C)C(=O)N[C@@H](Cc3ccc(O)cc3)C(=O)NCC(=O)NCC(=O)O)ccc2c1` (stereo in doubt; 1p): the Drug release in data set [2], in data set [3], in data set [5] and in data set [6] was 0% throughout.
`COc1ccc2cc(C(C)C(=O)N[C@@H](CCCN=C(N)N)C(=O)O)ccc2c1` (some centres undefined): the Drug release in data set [2], in data set [3], in data set [5] and in data set [6] was 0% throughout.
Regarding `O=C(O)CC[C@H](NC(=O)c1ccccc1)C(=O)O`, the Drug release in data set [2], in data set [3], in data set [5] and in data set [6] was 0% throughout.
Take `COc1ccc2c(c1)c(CC(=O)N[C@@H](Cc1ccc(O)cc1)C(=O)O)c(C)n2C(=O)c1ccc(Cl)cc1`: the Drug release in data set [2], in data set [3], in data set [5] and in data set [6] was 0% in each case.
As to `COc1ccc2c(c1)c(CC(=O)N[C@@H](Cc1c[nH]c3ccccc13)C(=O)O)c(C)n2C(=O)c1ccc(Cl)cc1`, the Drug release in data set [2], in data set [3], in data set [5] and in data set [6] was 0% in each case.
In the case of `O=C(N[C@@H](Cc1ccccc1)C(=O)O)C1CCCN1C(=O)OCc1ccccc1` (some centres undefined) (Cbz-[ξP]-Phe-OH), the Drug release is 100% in data set [1]; 100% in data set [2]; 100% in data set [3]; 100% in data set [4]; 0% in data set [5]; 0% in data set [6].
On to `CC(C)C[C@H](N)C(=O)Nc1nc(N)c2nc(-c3ccccc3)c(N)nc2n1`, for which the Drug release in data set [2] is recorded as under 5%; in data set [3], under 5%; in data set [5], 0%; in data set [6], 0%.
In the case of `NCCCC[C@H](NC(=O)c1ccccc1)C(=O)O`, the Drug release in data set [2], in data set [3], in data set [5] and in data set [6] was 0% throughout.
In the case of `O=C(O)CNC(=O)c1ccccc1` [HIPPURIC ACID], the Drug release in data set [2], in data set [3], in data set [5] and in data set [6] was 0% throughout.
As for `CC(C)C[C@H](N)C(=O)Nc1ccc2ccccc2c1`, the Drug release in data set [1] was determined as 100%; in data set [2], 100%; in data set [3], 100%; in data set [4], 100%; in data set [5], 0%; in data set [6], 0%.
On to `COc1ccc2cc(C(C)C(=O)N[C@@H](CC(C)C)C(=O)O)ccc2c1` (some centres undefined), for which the Drug release in data set [2], in data set [3], in data set [5] and in data set [6] was 0% each time.
As for `CC(C)C[C@H](N)C(=O)Nc1nc(N)nc2nc(N)c(-c3ccccc3)nc12`, the Drug release in data set [2], in data set [3], in data set [5] and in data set [6] was 0% in each case.
Take `COc1ccc2cc(C(C)C(=O)N[C@H](C(=O)O)C(C)C)ccc2c1` (some centres undefined): the Drug release in data set [2], in data set [3], in data set [5] and in data set [6] was 0% throughout.
Take `COc1ccc2cc(C(C)C(=O)N[C@@H](Cc3c[nH]c4ccccc34)C(=O)O)ccc2c1` (some centres undefined): the Drug release in data set [2], in data set [3], in data set [5] and in data set [6] was 0% throughout.
Consider `COc1ccc2cc(C(C)C(=O)NCC(=O)O)ccc2c1` (centres undefined), for which the Drug release in data set [2], in data set [3], in data set [5] and in data set [6] was 0% throughout.
Regarding `COc1ccc2cc(C(C)C(=O)N[C@@H](Cc3ccc(O)cc3)C(=O)O)ccc2c1` (some centres undefined), the Drug release in data set [2], in data set [3], in data set [5] and in data set [6] was 0% each time.
Regarding `N=C(N)NCCC[C@H](NC(=O)c1ccccc1)C(=O)O`, the Drug release in data set [2], in data set [3], in data set [5] and in data set [6] was 0% each time.
